# Measurements as given in article PMC6055619 (British Journal of Haematology, 2018).
# “Also recorded” adds a separate entry of the source.
# Columns and labels:
# patients with NDMM [1] = assay: Phase 1 dose escalation; type: in vivo, human; settings: twice-weekly ixazomib 3·0 or 3·7 mg plus Rd
# Outline: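 Phase 1 tested two fixed ixazomib doses (3·0 and 3·7 mg) with a standard 3 + 3 scheme, scoring DLTs during cycle 1. MTD was the highest dose with ≤1 of 6 evaluable patients having a DLT. RP2D selection also used response rates and toxicity over later cycles.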
# [2] = Ixazomib plasma pharmacokinetics, non-compartmental analysis; type: in vivo, human; settings: for AUC(0-t): 3 mg, AUC0–72, geometric mean (%CV), RP2D 3·0 mg
# Outline: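 Phase 1 patients took fixed oral ixazomib 3·0 or 3·7 mg on an empty stomach (≥1 h before or ≥2 h after a meal), on days 1, 4, 8 and 11 of a 21-day cycle. Co-dosing was lenalidomide 25 mg on days 1–14 plus dexamethasone 20 mg. Serial plasma samples were taken, and non-compartmental parameters were calculated on cycle 1 days 1 and 11. Values are reported as geometric mean (%CV).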
# [3] = ref Gupta et al, 2015b; cited from earlier work
# patients with NDMM [4] = assay: Adverse events graded by NCI CTCAE v4·03; type: in vivo, human
# Outline: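 AEs were recorded throughout treatment and for 30 days after the last dose, and graded by NCI CTCAE v4·03 in all patients given ≥1 dose of any study drug. Maintenance patients had responding or stable disease after 16 cycles of ixazomib-Rd induction. They then took single-agent oral ixazomib on days 1, 4, 8 and 11 of 21-day cycles, at the last-tolerated induction dose, until progression or unacceptable toxicity.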
# [5] = during single-agent ixazomib maintenance
# [6] = patients who received single-agent ixazomib maintenance
# [7] = received maintenance, n = 18, new-onset AEs during cycle ≥17
compound,measurement,setting,value
CC(C)C[C@H](NC(=O)CNC(=O)c1cc(Cl)ccc1Cl)B(O)O [ixazomib],Dose-limiting toxicities in cycle 1,patients with NDMM [1],No dose‐limiting toxicities; also recorded: no DLTs
same,Tmax,"[2]; human, plasma, oral",1 h
same,AUC(0-t),"[2]; human, plasma, oral, day 1",315 ng·h/mL
same,AUC(0-t),"[2]; human, plasma, oral, day 11",1110 ng·h/mL
same,Pharmacokinetic interaction of ixazomib with Rd,[2]; pharmacokinetic data similar to other studies,no pharmacokinetic interaction
same,Effects on QTc or heart rate,[3],no clinically meaningful effects
same,New-onset drug-related grade 3 PN NEC,patients with NDMM [4]; during maintenance,6%
same,New-onset drug-related grade 3 hyperglycaemia,patients with NDMM [4]; during maintenance,0%
same,"New-onset drug-related grade 3 rashes, eruptions and exanthems NEC",patients with NDMM [4]; during maintenance,6%
same,New-onset drug-related PN NEC,patients with NDMM [4]; [5],28%
same,New-onset drug-related fatigue,patients with NDMM [4]; [5],11%
same,"New-onset drug-related rashes, eruptions and exanthems NEC",patients with NDMM [4]; [5],17%
same,New-onset AEs resulting in dose reductions,patients with NDMM [4]; patients who received ixazomib maintenance,33%
same,New-onset drug-related AEs during maintenance,patients with NDMM [4]; [6],89%
same,New-onset drug-related grade 3 AEs during maintenance,patients with NDMM [4]; [6],28%
same,On-study deaths,"patients with NDMM [4]; received maintenance, n = 18, cycle ≥17",0 n (%)
same,AE resulting in any study drug dose reduction,patients with NDMM [4]; [7],6 (33) n (%)
same,AE resulting in discontinuation,patients with NDMM [4]; [7],3 (17) n (%)
same,Any AE,patients with NDMM [4]; [7],16 (89) n (%)
same,Any SAE,patients with NDMM [4]; [7],2 (11) n (%)
same,Any drug-related AE,patients with NDMM [4]; [7],16 (89) n (%)
same,Any drug-related SAE,patients with NDMM [4]; [7],2 (11) n (%)
same,Any drug-related grade ≥3 AE,patients with NDMM [4]; [7],5 (28) n (%)
same,Any grade ≥3 AE,patients with NDMM [4]; [7],8 (44) n (%)
same,"Drug-related ALT increased, All-grade",patients with NDMM [4]; [7],1 (6) n (%)
same,"Drug-related ALT increased, Grade 3",patients with NDMM [4]; [7],0 n (%)
same,"Drug-related Anxiety, All-grade",patients with NDMM [4]; [7],0 n (%)
same,"Drug-related Anxiety, Grade 3",patients with NDMM [4]; [7],0 n (%)
same,"Drug-related Constipation, All-grade",patients with NDMM [4]; [7],0 n (%)
same,"Drug-related Constipation, Grade 3",patients with NDMM [4]; [7],0 n (%)
same,"Drug-related Diarrhoea, All-grade",patients with NDMM [4]; [7],5 (28) n (%)
same,"Drug-related Diarrhoea, Grade 3",patients with NDMM [4]; [7],1 (6) n (%)
same,"Drug-related Dizziness, All-grade",patients with NDMM [4]; [7],1 (6) n (%)
same,"Drug-related Dizziness, Grade 3",patients with NDMM [4]; [7],0 n (%)
same,"Drug-related Dysgeusia, All-grade",patients with NDMM [4]; [7],0 n (%)
same,"Drug-related Dysgeusia, Grade 3",patients with NDMM [4]; [7],0 n (%)
same,"Drug-related Fatigue, All-grade",patients with NDMM [4]; [7],2 (11) n (%)
same,"Drug-related Fatigue, Grade 3",patients with NDMM [4]; [7],0 n (%)
same,"Drug-related Hyperglycaemia, All-grade",patients with NDMM [4]; [7],2 (11) n (%)
same,"Drug-related Hyperglycaemia, Grade 3",patients with NDMM [4]; [7],0 n (%)
same,"Drug-related Hyponatraemia, All-grade",patients with NDMM [4]; [7],0 n (%)
same,"Drug-related Hyponatraemia, Grade 3",patients with NDMM [4]; [7],0 n (%)
same,"Drug-related Insomnia, All-grade",patients with NDMM [4]; [7],0 n (%)
same,"Drug-related Insomnia, Grade 3",patients with NDMM [4]; [7],0 n (%)
same,"Drug-related Muscle spasms, All-grade",patients with NDMM [4]; [7],0 n (%)
same,"Drug-related Muscle spasms, Grade 3",patients with NDMM [4]; [7],0 n (%)
same,"Drug-related Muscular weakness, All-grade",patients with NDMM [4]; [7],2 (11) n (%)
same,"Drug-related Muscular weakness, Grade 3",patients with NDMM [4]; [7],1 (6) n (%)
same,"Drug-related Nausea, All-grade",patients with NDMM [4]; [7],6 (33) n (%)
same,"Drug-related Nausea, Grade 3",patients with NDMM [4]; [7],1 (6) n (%)
same,"Drug-related Neutropenia, All-grade",patients with NDMM [4]; [7],0 n (%)
same,"Drug-related Neutropenia, Grade 3",patients with NDMM [4]; [7],0 n (%)
same,"Drug-related Neutrophil count decreased, All-grade",patients with NDMM [4]; [7],1 (6) n (%)
same,"Drug-related Neutrophil count decreased, Grade 3",patients with NDMM [4]; [7],1 (6) n (%)
same,"Drug-related PN NEC, All-grade",patients with NDMM [4]; [7],5 (28) n (%)
same,"Drug-related PN NEC, Grade 3",patients with NDMM [4]; [7],1 (6) n (%)
same,"Drug-related Peripheral oedema, All-grade",patients with NDMM [4]; [7],2 (11) n (%)
same,"Drug-related Peripheral oedema, Grade 3",patients with NDMM [4]; [7],0 n (%)
same,"Drug-related Pneumonia, All-grade",patients with NDMM [4]; [7],0 n (%)
same,"Drug-related Pneumonia, Grade 3",patients with NDMM [4]; [7],0 n (%)
same,"Drug-related Rashes, eruptions and exanthems NEC, All-grade",patients with NDMM [4]; [7],3 (17) n (%)
same,"Drug-related Rashes, eruptions and exanthems NEC, Grade 3",patients with NDMM [4]; [7],1 (6) n (%)
same,"Drug-related Thrombocytopenia, All-grade",patients with NDMM [4]; [7],0 n (%)
same,"Drug-related Thrombocytopenia, Grade 3",patients with NDMM [4]; [7],0 n (%)
same,"Drug-related Vomiting, All-grade",patients with NDMM [4]; [7],3 (17) n (%)
same,"Drug-related Vomiting, Grade 3",patients with NDMM [4]; [7],1 (6) n (%)
